Measured values published in ChEMBL document CHEMBL1156385, “Macharistol, a new cytotoxic cinnamylphenol from the stems of Machaerium aristulatum” (J Nat Prod, 2001).
Values after ≈ are worked out from the molar mass of the structure shown. Active and inactive are the calls of the source. The rule behind the calls is not given here.

Key:
KB [1] = assay: Cytotoxicity against human KB cells; assay type: functional, cell-based
KB [2] = assay: Growth inhibition of human KB cells implanted at intraperitoneal compartment of athymic NCr nu/nu mouse at 25 mg/kg, ip administered once daily after 3 to 6 days of fiber implantation measured on day 7 by hollow fiber assay; assay type: functional; details: read-out: GI
Outline: (§1)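 Hollow fibers carrying KB (7.5 × 10⁵ cells/mL), Col-2 (10⁶ cells/mL) or hTERT-RPE1 (2.5 × 10⁶ cells/mL) cells were implanted i.p. and s.c. in female athymic NCr nu/nu mice. Compound was coprecipitated with PVP (MW 360 000) and dissolved in PBS. Doses of 6.25, 12.5 or 25 mg/kg were given i.p. once daily on days 3–6 after implantation. Fiber cell growth inhibition was measured.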

KB [3] = assay: Growth inhibition of human KB cells implanted at subcutaneous compartment of athymic NCr nu/nu mouse at 25 mg/kg, ip administered once daily after 3 to 6 days of fiber implantation measured on day 7 by hollow fiber assay; assay type: functional; details: sc, read-out: GI; outline: as §1
Col2 [4] = assay: Growth inhibition of human Col2 cells implanted at intraperitoneal compartment of athymic NCr nu/nu mouse at 25 mg/kg, ip administered once daily after 3 to 6 days of fiber implantation measured on day 7 by hollow fiber assay; assay type: functional; details: read-out: GI; outline: as §1
Col2 [5] = assay: Growth inhibition of human Col2 cells implanted at subcutaneous compartment of athymic NCr nu/nu mouse at 25 mg/kg, ip administered once daily after 3 to 6 days of fiber implantation measured on day 7 by hollow fiber assay; assay type: functional; details: Col2, sc, read-out: GI; outline: as §1
[6] = Growth inhibition of human telomerase […] RPE1 cells implanted at intraperitoneal compartment of athymic NCr nu/nu mouse at 25 mg/kg, ip administered once daily after 3 to 6 days of fiber implantation measured on day 7 by hollow fiber assay; assay type: functional, TERT-RPE1; details: RPE-1, ip, read-out: GI; outline: as §1
[7] = Growth inhibition of human telomerase […] RPE1 cells implanted at subcutaneous compartment of athymic NCr nu/nu mouse at 25 mg/kg, ip administered once daily after 3 to 6 days of fiber implantation measured on day 7 by hollow fiber assay; assay type: functional, TERT-RPE1; details: RPE-1, sc, read-out: GI; outline: as §1
Mus musculus [8] = assay: Toxicity in athymic NCr nu/nu mouse implanted with human KB cells at intraperitoneal compartment assessed as body weight loss at 25 mg/kg, ip administered once daily after 3 to 6 days of fiber implantation measured on day 7 by hollow fiber assay; assay type: organism-based; set-up: dose 25 mg/kg, route intraperitoneal; details: in vivo
Outline: (§2)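 Female athymic NCr nu/nu mice carried i.p. and s.c. hollow fibers with KB, Col-2 or hTERT-RPE1 cells. They received the PVP-coprecipitated compound in PBS at 6.25, 12.5 or 25 mg/kg i.p. once daily on days 3–6 after implantation. Toxicity was followed as body weight, recorded daily.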

Mus musculus [9] = assay: Toxicity in athymic NCr nu/nu mouse implanted with human telomerase […] RPE1 cells at subcutaneous compartment assessed as body weight loss at 25 mg/kg, ip administered once daily after 3 to 6 days of fiber implantation measured on day 7 by hollow fiber assay; assay type: organism-based; set-up: dose 25 mg/kg; details: in vivo, sc; outline: as §2
Mus musculus [10] = assay: Toxicity in athymic NCr nu/nu mouse implanted with human Col2 cells at subcutaneous compartment assessed as body weight loss at 25 mg/kg, ip administered once daily after 3 to 6 days of fiber implantation measured on day 7 by hollow fiber assay; assay type: organism-based; set-up: dose 25 mg/kg; details: in vivo, sc; outline: as §2
Mus musculus [11] = assay: Toxicity in athymic NCr nu/nu mouse implanted with human KB cells at subcutaneous compartment assessed as body weight loss at 25 mg/kg, ip administered once daily after 3 to 6 days of fiber implantation measured on day 7 by hollow fiber assay; assay type: organism-based; set-up: dose 25 mg/kg; details: in vivo, sc; outline: as §2
Mus musculus [12] = assay: Toxicity in athymic NCr nu/nu mouse implanted with human telomerase […] RPE1 cells at intraperitoneal compartment assessed as body weight loss at 25 mg/kg, ip administered once daily after 3 to 6 days of fiber implantation measured on day 7 by hollow fiber assay; assay type: organism-based; set-up: dose 25 mg/kg, route intraperitoneal; details: in vivo; outline: as §2
Mus musculus [13] = assay: Toxicity in athymic NCr nu/nu mouse implanted with human Col2 cells at intraperitoneal compartment assessed as body weight loss at 25 mg/kg, ip administered once daily after 3 to 6 days of fiber implantation measured on day 7 by hollow fiber assay; assay type: organism-based; set-up: dose 25 mg/kg, route intraperitoneal; details: in vivo; outline: as §2
Col2 [14] = assay: Cytotoxicity against human Col2 cells; assay type: functional, cell-based
LNCaP = assay: Cytotoxicity against human LNCAP cells; assay type: functional, cell-based

Question: For `COc1ccc2c(c1)O[C@@H]1c3ccc(O)cc3OC[C@H]21`, which EC50 (KB [1]) is on record?
Answer: 2.4 µg/mL (≈ 8.88 µM)

Question: With `COc1ccc(-c2coc3cc(O)ccc3c2=O)cc1` as the compound, how does the Activity (KB [1]) read?
Answer: inactive

Question: Which Activity (KB [1]) does the source give for `Oc1ccc2c(c1)OC[C@@H]1c3cc4c(cc3O[C@H]21)OCO4` here?
Answer: inactive

Question: With `COc1c(O)cc(C/C=C/c2ccccc2)c(OC)c1O` [MACHARISTOL] as the compound, how does the inhibition in vivo at 25 mg/kg (KB [2]) read?
Answer: 23%

Question: What about the inhibition in vivo at 25 mg/kg (KB [3]) of the same compound?
Answer: 0%

Question: What about the inhibition in vivo at 25 mg/kg (Col2 [4]) of the same compound?
Answer: 35%

Question: What about the inhibition in vivo at 25 mg/kg (Col2 [5]) of the same compound?
Answer: 35%

Question: What about the inhibition in vivo at 25 mg/kg [6] of the same compound?
Answer: 31%

Question: And the inhibition in vivo at 25 mg/kg [7]?
Answer: 45%

Question: And the Activity (Mus musculus [8])?
Answer: Non-toxic

Question: And the Activity (Mus musculus [9])?
Answer: Non-toxic

Question: And the Activity (Mus musculus [10])?
Answer: Non-toxic

Question: What about the Activity (Mus musculus [11]) of the same compound?
Answer: Non-toxic

Question: And the Activity (Mus musculus [12])?
Answer: Non-toxic

Question: What about the Activity (Mus musculus [13]) of the same compound?
Answer: Non-toxic

Question: What about the EC50 (KB [1]) of the same compound?
Answer: 1.7 µg/mL (≈ 5.94 µM)

Question: And the EC50 (Col2 [14])?
Answer: 3 µg/mL (≈ 10.5 µM)

Question: And the EC50 (LNCaP)?
Answer: 2.4 µg/mL (≈ 8.38 µM)
